Measurements published in ChEMBL document CHEMBL4382285, “Discovery of Novel Retigabine Derivatives as Potent KCNQ4 and KCNQ5 Channel Agonists with Improved Specificity” (ACS Med Chem Lett, 2019).
Active and inactive are the calls of the source. The rule behind the calls is not given here.

What was measured:
Type in all cases: cell-based
[1] = target: T1, Potassium voltage-gated channel subfamily KQT member 4 (Homo sapiens) (UniProt P56696); assay: (§1) Activation of human homomeric KCNQ4 expressed in CHOK1 cells at -10 mV by whole cell patch clamp assay
T1 sequence (whole entry): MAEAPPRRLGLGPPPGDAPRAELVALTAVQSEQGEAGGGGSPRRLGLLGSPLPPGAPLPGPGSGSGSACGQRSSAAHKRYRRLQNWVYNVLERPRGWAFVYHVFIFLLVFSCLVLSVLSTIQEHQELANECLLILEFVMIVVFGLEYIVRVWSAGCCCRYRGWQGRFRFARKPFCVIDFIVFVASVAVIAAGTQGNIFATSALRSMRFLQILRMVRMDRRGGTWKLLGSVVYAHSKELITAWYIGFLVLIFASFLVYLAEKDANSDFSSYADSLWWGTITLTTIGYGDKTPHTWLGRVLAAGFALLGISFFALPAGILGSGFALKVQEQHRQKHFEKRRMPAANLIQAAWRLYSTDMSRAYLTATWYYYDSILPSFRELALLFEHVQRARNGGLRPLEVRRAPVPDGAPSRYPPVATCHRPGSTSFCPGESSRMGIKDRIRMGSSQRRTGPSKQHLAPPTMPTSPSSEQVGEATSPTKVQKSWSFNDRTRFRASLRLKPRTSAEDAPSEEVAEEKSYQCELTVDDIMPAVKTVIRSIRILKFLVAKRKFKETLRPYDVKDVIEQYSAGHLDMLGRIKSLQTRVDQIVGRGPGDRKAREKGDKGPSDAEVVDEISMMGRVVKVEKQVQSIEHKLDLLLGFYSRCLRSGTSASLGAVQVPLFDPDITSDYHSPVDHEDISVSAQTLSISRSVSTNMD
Method in brief: (§2)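 Whole-cell voltage clamp of CHO-K1 cells expressing homomeric KCNQ4. Holding potential −80 mV with depolarizing steps; current read at −10 mV before and after compound at several concentrations. EC50 derived from the concentration–response relationship, with the Hill coefficient reported.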

[2] = target: T2, Potassium voltage-gated channel subfamily KQT member 4 (Homo sapiens, UniProt P56696); assay: as §1; method in brief: as §2
T2 sequence (P56696 whole entry): T1 sequence (whole entry)

[3] = target: Potassium voltage-gated channel subfamily KQT member 2 (Rattus norvegicus) (UniProt O88943); assay: Activity at rat homomeric KCNQ2 expressed in CHOK1 cells assessed as effect on current amplitude up to 30 uM at -10 mV by whole cell patch clamp assay
Method in brief: (§3)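 CHO-K1 cells expressing homomeric KCNQ2, recorded by whole-cell voltage clamp. Holding potential −80 mV with step depolarizations; current amplitude at −10 mV compared before and after compound across 1–30 μM, reported as percent change in current.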

[4] = target: Potassium voltage-gated channel subfamily KQT member 2 (Rattus norvegicus, UniProt O88943); assay: Activation of rat homomeric KCNQ2 expressed in CHOK1 cells increase in current amplitude at 30 uM at -10 mV by whole cell patch clamp assay relative to control; method in brief: as §3
[5] = target: T3, Potassium voltage-gated channel subfamily KQT member 1 (Homo sapiens, UniProt P51787); assay: Activity at human KCNQ1 expressed in CHOK1 cells assessed as ratio of amplitude of outward current in presence of test compound to amplitude of outward current in absence of test compound at 10 uM at -10 mV by whole cell patch clamp assay
T3 sequence (P51787 whole entry): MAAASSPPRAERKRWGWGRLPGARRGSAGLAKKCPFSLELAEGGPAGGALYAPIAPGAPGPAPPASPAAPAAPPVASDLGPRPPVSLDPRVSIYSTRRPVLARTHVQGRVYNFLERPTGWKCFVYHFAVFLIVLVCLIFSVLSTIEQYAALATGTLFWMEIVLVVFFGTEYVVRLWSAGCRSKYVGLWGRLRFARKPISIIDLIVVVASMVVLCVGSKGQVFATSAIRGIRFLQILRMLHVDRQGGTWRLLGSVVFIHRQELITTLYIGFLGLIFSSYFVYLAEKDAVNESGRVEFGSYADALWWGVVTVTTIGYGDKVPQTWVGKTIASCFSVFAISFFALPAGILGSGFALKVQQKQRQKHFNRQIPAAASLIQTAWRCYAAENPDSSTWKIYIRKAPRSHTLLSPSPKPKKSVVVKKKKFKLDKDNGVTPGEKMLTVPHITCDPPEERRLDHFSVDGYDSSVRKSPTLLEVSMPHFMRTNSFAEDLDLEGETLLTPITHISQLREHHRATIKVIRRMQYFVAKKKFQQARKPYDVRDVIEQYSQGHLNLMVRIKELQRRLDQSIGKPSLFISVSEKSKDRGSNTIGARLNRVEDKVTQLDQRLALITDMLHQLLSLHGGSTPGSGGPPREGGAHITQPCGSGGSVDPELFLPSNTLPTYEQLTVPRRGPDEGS
Method in brief: (§4)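 CHO-K1 cells individually transfected with a single KCNQ subtype; whole-cell voltage clamp. Held at −80 mV, stepped from −90 to +60 mV in 10 mV increments (1500 ms), then to −120 mV for 500 ms. Outward current at −10 or +60 mV measured before (I0) and after (I) 10 μM compound; I/I0 >1 counts as activation. More than four cells per compound.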

[6] = target: T3, Potassium voltage-gated channel subfamily KQT member 1; assay: Activity at human KCNQ1 expressed in CHOK1 cells assessed as ratio of amplitude of outward current in presence of test compound to amplitude of outward current in absence of test compound at 10 uM at +60 mV by whole cell patch clamp assay; method in brief: as §4
[7] = target: Potassium voltage-gated channel subfamily KQT member 2 (Rattus norvegicus) (UniProt O88943); assay: Activity at rat KCNQ2 expressed in CHOK1 cells assessed as ratio of amplitude of outward current in presence of test compound to amplitude of outward current in absence of test compound at 10 uM at +60 mV by whole cell patch clamp assay; method in brief: as §4
[8] = target: T1, Potassium voltage-gated channel subfamily KQT member 4 (Homo sapiens); assay: Activity at human KCNQ4 expressed in CHOK1 cells assessed as ratio of amplitude of outward current in presence of test compound to amplitude of outward current in absence of test compound at 10 uM at +60 mV by whole cell patch clamp assay; method in brief: as §4
[9] = target: Potassium voltage-gated channel subfamily KQT member 5 (Homo sapiens, UniProt Q9NR82); assay: Activity at human KCNQ5 expressed in CHOK1 cells assessed as ratio of amplitude of outward current in presence of test compound to amplitude of outward current in absence of test compound at 10 uM at +60 mV by whole cell patch clamp assay; method in brief: as §4
[10] = target: Potassium voltage-gated channel subfamily KQT member 2 (Rattus norvegicus) (UniProt O88943); assay: Effect on voltage-dependent activation of rat KCNQ2 expressed in CHOK1 cells assessed as negative shift in current activation curve at 10 uM by whole cell patch clamp assay
[11] = target: T1, Potassium voltage-gated channel subfamily KQT member 4 (Homo sapiens); assay: Effect on voltage-dependent activation of human KCNQ4 expressed in CHOK1 cells assessed as negative shift in current activation curve at 10 uM by whole cell patch clamp assay

Sequence of Potassium voltage-gated channel subfamily KQT member 2 (Rattus norvegicus) (O88943 whole entry): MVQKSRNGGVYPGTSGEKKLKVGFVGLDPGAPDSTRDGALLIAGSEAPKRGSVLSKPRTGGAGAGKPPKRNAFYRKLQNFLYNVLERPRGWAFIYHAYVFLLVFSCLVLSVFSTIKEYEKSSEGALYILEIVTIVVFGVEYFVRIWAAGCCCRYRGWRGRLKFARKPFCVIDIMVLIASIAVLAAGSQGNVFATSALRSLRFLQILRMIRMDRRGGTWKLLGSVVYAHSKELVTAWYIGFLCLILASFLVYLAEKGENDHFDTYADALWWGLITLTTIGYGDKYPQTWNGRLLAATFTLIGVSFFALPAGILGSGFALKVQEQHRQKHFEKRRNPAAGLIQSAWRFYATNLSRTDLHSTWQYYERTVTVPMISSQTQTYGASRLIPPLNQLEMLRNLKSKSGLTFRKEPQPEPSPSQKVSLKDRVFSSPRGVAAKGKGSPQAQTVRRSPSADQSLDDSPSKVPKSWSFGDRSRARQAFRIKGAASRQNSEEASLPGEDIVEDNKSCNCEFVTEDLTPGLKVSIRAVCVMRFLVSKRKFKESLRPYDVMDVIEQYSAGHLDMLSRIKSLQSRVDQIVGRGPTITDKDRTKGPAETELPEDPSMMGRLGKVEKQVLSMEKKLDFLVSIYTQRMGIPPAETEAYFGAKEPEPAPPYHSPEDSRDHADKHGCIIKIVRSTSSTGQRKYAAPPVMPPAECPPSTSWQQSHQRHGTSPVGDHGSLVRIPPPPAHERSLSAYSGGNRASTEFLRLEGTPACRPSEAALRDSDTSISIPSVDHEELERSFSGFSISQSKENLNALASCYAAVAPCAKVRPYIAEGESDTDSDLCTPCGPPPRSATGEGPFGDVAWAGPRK
Sequence of Potassium voltage-gated channel subfamily KQT member 2 (O88943 whole entry): as above
Sequence of Potassium voltage-gated channel subfamily KQT member 5 (Q9NR82 whole entry): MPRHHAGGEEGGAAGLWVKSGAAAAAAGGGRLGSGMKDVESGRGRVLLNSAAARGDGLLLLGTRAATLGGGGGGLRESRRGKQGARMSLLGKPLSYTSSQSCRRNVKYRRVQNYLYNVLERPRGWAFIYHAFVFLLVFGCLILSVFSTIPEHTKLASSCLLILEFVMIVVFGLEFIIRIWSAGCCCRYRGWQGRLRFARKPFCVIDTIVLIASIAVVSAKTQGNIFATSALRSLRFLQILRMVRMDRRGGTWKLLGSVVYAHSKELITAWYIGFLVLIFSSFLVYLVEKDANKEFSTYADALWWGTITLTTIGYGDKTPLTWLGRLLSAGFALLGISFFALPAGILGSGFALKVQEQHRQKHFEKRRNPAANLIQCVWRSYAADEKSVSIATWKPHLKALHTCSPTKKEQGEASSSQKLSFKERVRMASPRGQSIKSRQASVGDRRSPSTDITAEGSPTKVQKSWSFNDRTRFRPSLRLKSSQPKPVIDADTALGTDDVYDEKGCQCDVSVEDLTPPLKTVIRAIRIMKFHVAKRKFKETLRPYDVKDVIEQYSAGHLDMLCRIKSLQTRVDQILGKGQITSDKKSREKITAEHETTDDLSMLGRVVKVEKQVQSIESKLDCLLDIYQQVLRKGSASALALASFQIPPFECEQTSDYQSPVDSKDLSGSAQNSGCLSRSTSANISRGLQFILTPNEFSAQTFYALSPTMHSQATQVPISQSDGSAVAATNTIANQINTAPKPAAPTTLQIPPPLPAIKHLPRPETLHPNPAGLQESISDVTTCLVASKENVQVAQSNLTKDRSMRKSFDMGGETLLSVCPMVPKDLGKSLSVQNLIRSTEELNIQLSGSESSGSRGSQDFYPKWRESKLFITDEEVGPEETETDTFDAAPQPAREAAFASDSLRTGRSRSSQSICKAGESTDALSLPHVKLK

## C#CCN(Cc1ccc(F)cc1)c1ccc(NC(=O)OCC)c(NC(=O)OCC)c1
[1]
  Activity: Dose-dependent effect
[2]
  EC50: 890 nM
[3]
  Activity: inactive
[4]
  Activity: 2%
[5]
  Ratio: 1
[6]
  Ratio: 1
[7]
  Ratio: 0.8
[8]
  Ratio: 6.6
[9]
  Ratio: 4.8
[10]
  Activity: inactive
[11]
  Activity: inactive
